Data on 19 compounds can be found in ChEMBL document CHEMBL1149900, “ent-Labdane diterpenoid lactone stereoisomers from Andrographis paniculata” (2008).

As a reminder, the GI50 is the concentration that inhibits growth by half. Read a low GI50 as more potent growth inhibition.

The test deals with HL-60. Nature of the test: Antiproliferative activity against human HL60 cells by trypan blue assay. It counts as functional. The method in brief: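 HL-60 cells seeded at 1 × 10^5 cells/mL, exposed to test compound at 5, 10, 20, 40 or 60 µM for 3 days. Viable growth scored by trypan blue staining, with total cells counted on a hemocytometer. GI50 taken as the concentration halving cell growth. Reported as mean ± SD of three independent experiments, with adriamycin as positive control.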

`C=C1CC[C@@H]2[C@](C)(CO)[C@H](O)CC[C@@]2(C)[C@@H]1/C=C/C1=CCOC1=O` showed a GI50 of 25.6 µM. In other words, the double-digit micromolar range. As for `C=C1CC[C@H]2[C@@](C)(CCC(=O)[C@@]2(C)CO)[C@@H]1/C=C/C1=CCOC1=O`, growth was halved (GI50) at 19.2 µM.

Compound `C=C1CC[C@@H]2[C@](C)(CO)[C@H](O)CC[C@@]2(C)[C@@H]1C/C=C1\C(=O)OC[C@H]1O` gave a GI50 of 6.3 µM. The same measure for `C=C1[C@H](O)C[C@@H]2[C@](C)(CO)[C@H](O)CC[C@@]2(C)[C@@H]1CCC1=CCOC1=O`: 22.5 µM; for `C=C1CC[C@@H]2[C@](C)(CO)[C@H](O)CC[C@@]2(C)[C@@H]1C[C@@H](O)[C@H]1C(=O)OC[C@H]1O`: 26.6 µM; for `C=C1CC[C@@H]2[C@](C)(CO)[C@H](O)CC[C@@]2(C)[C@@H]1C[C@H](O)[C@@H]1C(=O)OC[C@H]1O`: 24.4 µM. As for `C=C1CC[C@@H]2[C@](C)(CO)[C@H](O)CC[C@@]2(C)[C@@H]1CCO`, the figure is 24.9 µM; as for `C=C1CC[C@@H]2[C@](C)(CO)[C@H](O)CC[C@@]2(C)[C@@H]1/C=C/C1=CC(OC)OC1=O` (some centres undefined), 26.4 µM.

As to `C=C1CC[C@@H]2[C@](C)(CO)CCC[C@@]2(C)[C@@H]1CC/C(=C/CO)CO`, the 50% growth inhibitory concentration (GI50) was 20.4 µM. As for `C=C1CC[C@@H]2[C@](C)(CO)[C@H](O)CC[C@@]2(C)[C@@H]1/C=C/C(=O)O`, the figure is 28.8 µM; as for `C=C1CC[C@@H]2[C@](C)(CO)[C@H](O)CC[C@@]2(C)[C@@H]1CC/C(=C/CO)C(=O)O`, 22.4 µM.

Take `C=C1CC[C@H]2[C@@](C)(CCC(=O)[C@@]2(C)CO)[C@@H]1CCC1=CCOC1=O`: growth was halved (GI50) at 22.8 µM. As for `C=C1[C@@H](CCC2=CCOC2=O)[C@]2(C)CC[C@@H](O)[C@@](C)(CO)[C@H]2C[C@@H]1O`, the figure is 25.2 µM; as for `C=C1CC[C@@H]2[C@](C)(CO)CCC[C@@]2(C)[C@@H]1CCC1=CCOC1=O` [ANDROGRAPANIN], 20 µM.

As for `C=C1CC[C@@H]2[C@](C)(CO[C@@H]3O[C@H](CO)[C@@H](O)[C@H](O)[C@H]3O)[C@H](O)CC[C@@]2(C)[C@@H]1C/C=C1/C(=O)OC[C@H]1O` [ANDROGRAPHISIDE], halving of growth (GI50) required 28.8 µM. This GI50 and that of the compound before are within 1.5-fold of each other.

`C=C1CC[C@@H]2[C@](C)(CO)[C@H](O)CC[C@@]2(C)[C@@H]1C/C=C1/C(=O)OC[C@H]1O` [ANDROGRAPHOLIDE] yielded a GI50 of 9.33 µM. As for `C=C1CC[C@@H]2[C@](C)(CO)[C@H](O)CC[C@@]2(C)[C@@H]1CCC1=CCOC1=O` [DEOXYANDROGRAPHOLIDE], the figure is 25.5 µM; as for `COc1cccc2c1C(=O)c1c(O)c3c(c(O)c1C2=O)C[C@@](O)(C(=O)CO)C[C@@H]3O[C@H]1C[C@H](N)[C@H](O)[C@H](C)O1` [DOXORUBICIN], 0.018 µM; as for `C=C1CC[C@@H]2[C@](C)(CO[C@@H]3O[C@H](CO)[C@@H](O)[C@H](O)[C@H]3O)CCC[C@@]2(C)[C@@H]1CCC1=CCOC1=O` [NEOANDROGRAPHOLIDE], 26.7 µM.
